Compound activity (PubChem)
NadD block: blocks S. aureus nicotinate mononucleotide adenylyltransferase | purified NadD enzyme, colorimetric absorbance read-out | inhibition, % at 20 µM | 360,000 compounds, 0.78% hits; in the data active = inhibition above about 26%
VIM-2 inhibitor: blocks Pseudomonas aeruginosa VIM-2 metallo-beta-lactamase; purified VIM-2, nitrocefin hydrolysis, epi-absorbance fluorescence; inhibition, % at 5.6 µM; 290,000 compounds, 0.89% hits; AID 1527;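 active = inhibition above the mean of all tested compounds plus 3 SD, cutoff set per screening run, cut at about 7.5% in these data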;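 note: red hydrolysis product quenches plate fluorescence so inhibitors raise well fluorescence; 0% = enzyme with DMSO and 100% = DMSO without enzyme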
IMP-1 inh: blocks Pseudomonas aeruginosa IMP-1 metallo-beta-lactamase; AID 1556; inhibition, % at 5.6 µM; 290,000 compounds, 0.45% hits; purified IMP-1, nitrocefin hydrolysis, epi-absorbance fluorescence;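 active = inhibition above the mean plus 3 SD of all compounds in the same screening run, cut at about 4.5% in these data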;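 note: 0% = IMP-1 with DMSO and 100% = DMSO wells lacking enzyme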
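Material – recombinant IMP-1 enzyme, purified · Amount – IMP-1 0.2 nM before substrate addition · Medium – HEPES buffer pH 7.1 with ZnSO4 and Brij 35 · Timing – 25 °C, 15 min preincubation, 25 min reaction · Measured by – plate fluorescence quenching by hydrolysis product, ex 480/em 530 nm · Read-out – percent enzyme inhibition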
HCV core dimer: blocks dimerization of HCV core protein; AID 1899; inhibition, % at 5 µM; 300,000 compounds, 0.33% hits; TR-FRET GST/Flag-core106 dimerization, 1536-well;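 active = inhibition above the mean of all tested compounds plus 3 SD, set per screening campaign, cut at about 45% in these data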
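Assay system – GST-tagged and Flag-tagged HCV core protein residues 1-106 · Quantity – core106 proteins, GST 13.5 nM and Flag 17 nM · Benchmarks – unlabelled core106 and no-GST-core106 wells · Read-out basis – percent inhibition of core106 dimerization signal · Detection – time-resolved FRET, ex 340 nm, em 617 and 671 nm · Schedule – 4 h at 22.5 °C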
* = called active by the depositor; x = no result shown; ! = a repeat was not active. Shown are actives, neighbours in structure and some others; about 1.9% of the full set was active somewhere.

SMILES	NadD block	VIM-2 inhibitor	IMP-1 inh	HCV core dimer
c1ccc(Cn2c(SCc3nc4ccccc4s3)nnc2-c2ccco2)cc1	29.0	0.8	-0.9	49.5*
Cc1ccccc1C(=O)N1CCC[C@@H]1C(=O)N1CCC[C@H]1C(=O)NCc1ccncc1	-3.1	x	x	x
O=C(Cc1ccc(S(=O)(=O)N2CCOCC2)s1)Nc1nc2c(s1)CCCC2	10.5	-1.3	2.1	84.0*
COc1ccc(S(=O)(=O)Nc2cccc(-c3ccc(N4CCCCCC4)nn3)c2)cc1OC	23.4	-0.2	-0.6	27.7
c1ccc(CSc2ccc3nnc(-c4ccccn4)n3n2)cc1	6.2	10.8*	-0.5	1.9
CCOc1ccccc1C(=O)NCC(=O)OCC(=O)c1c(N)n(C)c(=O)n(C)c1=O	-3.1	x	x	x
CC(=O)c1ccc(NC(=O)CSc2nnc(NC(=O)C3CC3)s2)cc1	-1.6	-2.3	-1.6	-4.8
Cc1ccc(S(=O)(=O)NCCC(=O)NC2CCCCCC2)cc1	-9.6	x	x	x
O=C(CCN1C(=O)/C(=C\c2ccco2)SC1=S)Nc1ccc(C(=O)O)c(O)c1	39.5*	-1.1	8.0*	4.0
Cc1cc(=O)n2c3ccccc3n(C)c2n1	-1.6	10.3*	0.3	x
CN1CCN(CC(=O)Nc2c(C(=O)c3ccccc3)oc3ccccc23)CC1	-11.8	10.3*	-2.2	-8.3
Cc1ccc(-c2csc(Nc3ccc(C(=O)O)cc3)[n+]2Cc2ccccc2)cc1	44.3*	-2.1	-1.5	4.2
CCOC(=O)Cc1csc(NC(=O)c2ccc3ncsc3c2)n1	-8.9	-2.4	-2.8	3.0
CCc1ccc(/C=C2/SC(=S)N(CCC(=O)Nc3ccc(C(=O)O)cc3)C2=O)cc1	39.8*	-3.7	-5.6	6.2
Cc1ccc(-c2nn(C)c(=O)c3ccccc23)cc1CNS(C)(=O)=O	1.9	7.2	-2.4	10.0
COc1cccc(CNC(=O)Cc2ccc(-c3ccccc3)cc2)c1	-3.9	-1.1	19.5*	2.6
O=C(NCCN1CCN(c2ccccc2)CC1)c1cccn2c(=O)c3cc(Cl)ccc3nc12	-11.3	8.2*	-1.8	3.7
CCOc1nc(Nc2ccc(OC)c(Cl)c2)nc(OCC)n1	-4.4	10.0*	-4.3	4.5
CC(C)C[C@@H](CN1CCC[C@@H]1CN1C(=S)NC[C@@H]1Cc1ccccc1)N1C[C@H](Cc2ccc(O)cc2)N(CC2CCCCCC2)C1=S	21.7	x	x	x
Cc1ccc2nc3c(cc(C(=O)NC4CCCC4)c(=N)n3C3CCCCC3)c(=O)n2c1	-4.9	12.2*	-1.3	-2.0
Cc1cc(-c2csc(NC(=O)c3ccc(=O)n(C)n3)n2)c(C)n1CC1CCCO1 (stereo not drawn)	18.3	-1.6	-1.4	52.9*
Cc1cccc(C)c1NC(=O)CSc1nc(C)c(CC(=O)c2ccc(Br)cc2)c(C)c1C#N	22.1	-1.6	-2.9	69.9*
O=C(NCCS(=O)(=O)N1CCN(c2ccccc2F)CC1)c1cccc(Br)c1	-5.6	-1.7	-5.6	1.5
Cc1ccc(-c2nn(C)c(=O)c3ccccc23)cc1CN1CCCCC1	1.9	9.2*	-3.7	0.4
CC1CCCC(C)N1C(=O)COC(=O)CSc1ccc(C(N)=O)cc1[N+](=O)[O-] (stereo not drawn)	-1.9	x	x	3.9
SMILES	NadD block	VIM-2 inhibitor	IMP-1 inh	HCV core dimer
CCc1ccc(O)c(N=Cc2cccc(C)c2O)c1	3.2	-1.8	-3.1	-5.1
CC(=O)Oc1ccc(C(=O)Nc2cccc(-c3nnc(-c4ccco4)o3)c2)cc1	-5.2	-2.6	42.4*	7.0
Cc1cc2[nH]c(=O)c(=O)[nH]c2cc1S(=O)(=O)N1CCN(c2cccc(Cl)c2)CC1	22.6	-2.0	-0.6	14.9
CCc1cc(-c2n[nH]c(C)c2-c2ccccc2Cl)c(O)cc1OC	2.6	-2.7	-1.4	-2.4
O=C(CN1C(=O)/C(=C/c2cccc(Br)c2)SC1=S)NCCCN1CCOCC1	-3.6	-3.2	4.8*	3.3
Cc1cc(C)nc(NC(=S)NC(=O)c2ccccc2)n1	-7.6	8.4*	-2.7	1.7
Cc1ccc(C(=O)NCC(=O)OCC(=O)NC(C)C2CC3CCC2C3)cc1 (stereo not drawn)	-5.1	x	x	x
CC(CCc1ccccc1)NC(=O)CN1C(=O)NC2(CCCCC2C)C1=O (stereo not drawn)	-6.3	x	x	x
COc1ccc(OC)c2c(C)c(C)[nH]c12	-2.6	8.2*	0.1	-12.1
CSCCC(NC(=O)COc1ccccc1)C(=O)N1CCN(c2ccccc2Cl)CC1 (stereo not drawn)	-4.4	x	x	0.4
COc1ccccc1NC(=O)c1c(NC(=O)c2ccco2)sc2c1CCC2	15.1	-3.3	-1.1	34.9
Cc1ccc(N/C(N)=N/c2nc3c(c(=O)[nH]2)CCCC3)c(C)c1	1.7	-1.4	5.0*	-9.2
COc1ccc(-c2n[nH]c(=S)n2Cc2ccccc2)cc1OC	4.7	7.8*	-0.9	-0.1
CN(C)c1ccccc1-c1cc(NC=O)c2ncc(-c3cccc(C(F)(F)F)c3)n2c1	23.2	x	x	x
CCN1CCN(CC(=O)Nc2ccccc2)C(=O)C1=O	-4.1	4.7	4.6*	-7.2
CC1(C)C2CCC(CN=C(N)CSS(=O)(=O)O)C1C2 (stereo not drawn)	4.3	x	x	x
Cc1nc(C)n(C(C)CNC(=O)c2cccc(Br)c2)n1 (stereo not drawn)	-3.1	-2.1	-1.4	x
Cc1nc(NCc2ccco2)c(C#N)c2c1COC(C)(C)C2	-1.7	-1.1	-1.2	-0.1
CCCc1cc(=O)oc2c3c(c(Cl)cc12)OCN(CCCO)C3	x	4.5	10.1*	-4.0
Cc1nc(-c2ccccc2)sc1-c1n[nH]c(=S)n1C	1.2	-2.1	-4.4	2.1
Cc1ccc(CN2CCN(Cc3cccn3-c3nccs3)CC2CCO)cc1 (stereo not drawn)	-3.2	-4.1	-3.2	5.5
Cc1ccccc1-n1c(-c2csc(C)c2C)n[nH]c1=S	10.5	10.7*	-3.5	-6.7
CC1CCN(CC(=O)Nc2ccc(C(=O)N3CCCCC3)cc2)CC1	-0.6	-2.9	-2.2	-10.6
O=C(/C=C/c1cc[n+](CC(=O)c2ccc3cccc4c3c2CC4)cc1)c1ccc2cccc3c2c1CC3	83.4*	-3.4	-3.2	6.8
C=CCn1c(=N)c(C(=O)NCCCOC)cc2c(=O)n3cc(C)ccc3nc21	0.3	11.4*	-5.1	5.7
SMILES	NadD block	VIM-2 inhibitor	IMP-1 inh	HCV core dimer
Cc1[nH]n(-c2ccc([N+](=O)[O-])cc2)c(=O)c1/C=N/N1CCOCC1	-0.3	-3.1	-0.2	-10.4
CCN1CCN(CCCNC(=O)c2ccc3c(c2)NC(=O)/C(=C\c2cccc(C)c2)S3)CC1	-4.1	4.1	-2.8	-7.5
Cc1ccc(C(=O)CSC2=C(C#N)C(c3ccco3)C3=C(CC(C)(C)CC3=O)N2)cc1 (stereo not drawn)	13.8	1.9	5.5*	6.0
O=C(O)c1ccc(/C=N/NC(=O)c2cc3c(ccc4ccccc43)o2)cc1	7.4	-4.8	-1.6	15.7
COc1ccccc1CNC(=O)C(NC(=O)c1ccc(C)cc1)C(C)C (stereo not drawn)	5.4	-2.9	-1.6	-2.2
COc1ccc(-c2cn(CCO)c(CCN)n2)cc1	-1.6	x	x	7.0
COc1cccc2c3c(c(C)nc12)CCN3c1ccccc1	-5.8	10.6*	-2.0	-7.6
O=C(O)C1C2C=CC(C2)C1C(=O)NCCCn1ccnc1 (stereo not drawn)	1.2	0.9	-3.3	1.2
COc1cccc(NC(=O)CSc2nnc3ccc(-c4ccccn4)nn23)c1	0.6	x	x	x
Cc1ccc(-n2cc(C(=O)c3ccc(F)cc3)nn2)cc1Cl	-1.4	-0.6	-2.3	69.6*
